What was measured:
[1] = target: Metabotropic glutamate receptor 2 (Homo sapiens, UniProt Q14416); assay: Activity at human recombinant mGluR2 expressed in BHK cells assessed as stimulation of [35S]GTP-gamma-S binding; assay type: functional, cell-based
[2] = target: T1, Metabotropic glutamate receptor 4 (Rattus norvegicus, UniProt P31423); assay: Displacement of [3H]L-AP4 from rat recombinant mGluR4 expressed in BHK cells by SPA assay; assay type: cell-based
How it was run: (§1)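 Scintillation proximity binding assay on membranes of BHK cells expressing rmGluR4 or rmGluR8. Radioligand was [3H]-L-AP4 for rmGluR4 and [3H]-LY341495 for rmGluR8. Values are means ± SEM of at least three independent experiments performed in triplicate.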

[3] = target: T1, Metabotropic glutamate receptor 4; assay: Agonist activity at rat recombinant mGluR4 expressed in BHK cells; assay type: functional, cell-based
How it was run: (§2)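 Group III functional read-out: cAMP formation measured in BHK cells expressing hmGluR7 or rmGluR4. EC50 reported in µM as means ± SEM of at least three independent experiments, each performed in triplicate.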

[4] = target: Metabotropic glutamate receptor 1 (Rattus norvegicus, UniProt P23385); assay: Activity at rat recombinant mGluR1 expressed in CHO cells assessed as intracellular calcium concentration; assay type: functional, cell-based
Chain of Metabotropic glutamate receptor 1 (P23385 whole entry): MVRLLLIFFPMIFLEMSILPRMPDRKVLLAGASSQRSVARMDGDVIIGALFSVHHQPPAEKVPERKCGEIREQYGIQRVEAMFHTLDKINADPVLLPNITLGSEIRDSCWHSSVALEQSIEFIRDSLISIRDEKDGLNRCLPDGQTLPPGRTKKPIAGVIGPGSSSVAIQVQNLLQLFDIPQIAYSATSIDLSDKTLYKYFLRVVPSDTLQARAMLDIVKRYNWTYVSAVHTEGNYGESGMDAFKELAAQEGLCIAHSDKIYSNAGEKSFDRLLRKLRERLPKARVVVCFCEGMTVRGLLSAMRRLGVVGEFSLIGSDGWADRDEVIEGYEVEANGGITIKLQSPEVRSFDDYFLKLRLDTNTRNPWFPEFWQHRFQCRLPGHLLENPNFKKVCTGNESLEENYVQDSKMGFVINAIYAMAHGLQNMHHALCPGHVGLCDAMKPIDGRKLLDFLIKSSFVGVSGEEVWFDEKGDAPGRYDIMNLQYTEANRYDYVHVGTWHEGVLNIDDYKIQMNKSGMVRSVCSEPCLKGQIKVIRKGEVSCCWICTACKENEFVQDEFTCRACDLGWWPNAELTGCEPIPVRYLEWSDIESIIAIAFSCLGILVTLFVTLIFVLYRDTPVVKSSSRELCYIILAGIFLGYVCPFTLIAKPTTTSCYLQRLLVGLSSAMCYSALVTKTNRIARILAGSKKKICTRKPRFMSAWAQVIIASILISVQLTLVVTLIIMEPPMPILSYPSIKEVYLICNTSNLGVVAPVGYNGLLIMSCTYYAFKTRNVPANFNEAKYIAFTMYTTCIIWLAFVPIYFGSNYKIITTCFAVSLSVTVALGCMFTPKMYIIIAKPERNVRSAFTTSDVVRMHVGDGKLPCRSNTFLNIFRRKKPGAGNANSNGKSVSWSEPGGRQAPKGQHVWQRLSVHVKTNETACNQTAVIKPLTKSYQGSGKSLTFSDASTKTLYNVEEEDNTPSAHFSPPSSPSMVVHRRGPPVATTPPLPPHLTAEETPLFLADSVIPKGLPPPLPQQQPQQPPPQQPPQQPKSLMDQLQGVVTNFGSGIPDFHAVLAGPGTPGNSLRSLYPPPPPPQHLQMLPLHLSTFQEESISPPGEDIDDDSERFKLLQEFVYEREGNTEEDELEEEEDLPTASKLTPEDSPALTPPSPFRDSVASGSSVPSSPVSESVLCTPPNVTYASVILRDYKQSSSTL

[5] = target: Metabotropic glutamate receptor 5 (Rattus norvegicus, UniProt P31424); assay: Activity at rat recombinant mGluR5 expressed in CHO cells assessed as intracellular calcium concentration; assay type: functional, cell-based
[6] = target: Metabotropic glutamate receptor 7 (Homo sapiens, UniProt Q14831); assay: Activity at human recombinant mGluR7 expressed in BHK cells assessed as cAMP production; assay type: functional, cell-based; how it was run: as §2
[7] = target: Metabotropic glutamate receptor 6 (Rattus norvegicus, UniProt P35349); assay: Activity at rat recombinant mGluR6 expressed in CHO cells assessed as cAMP production; assay type: functional, cell-based
Chain of Metabotropic glutamate receptor 6 (P35349 whole entry): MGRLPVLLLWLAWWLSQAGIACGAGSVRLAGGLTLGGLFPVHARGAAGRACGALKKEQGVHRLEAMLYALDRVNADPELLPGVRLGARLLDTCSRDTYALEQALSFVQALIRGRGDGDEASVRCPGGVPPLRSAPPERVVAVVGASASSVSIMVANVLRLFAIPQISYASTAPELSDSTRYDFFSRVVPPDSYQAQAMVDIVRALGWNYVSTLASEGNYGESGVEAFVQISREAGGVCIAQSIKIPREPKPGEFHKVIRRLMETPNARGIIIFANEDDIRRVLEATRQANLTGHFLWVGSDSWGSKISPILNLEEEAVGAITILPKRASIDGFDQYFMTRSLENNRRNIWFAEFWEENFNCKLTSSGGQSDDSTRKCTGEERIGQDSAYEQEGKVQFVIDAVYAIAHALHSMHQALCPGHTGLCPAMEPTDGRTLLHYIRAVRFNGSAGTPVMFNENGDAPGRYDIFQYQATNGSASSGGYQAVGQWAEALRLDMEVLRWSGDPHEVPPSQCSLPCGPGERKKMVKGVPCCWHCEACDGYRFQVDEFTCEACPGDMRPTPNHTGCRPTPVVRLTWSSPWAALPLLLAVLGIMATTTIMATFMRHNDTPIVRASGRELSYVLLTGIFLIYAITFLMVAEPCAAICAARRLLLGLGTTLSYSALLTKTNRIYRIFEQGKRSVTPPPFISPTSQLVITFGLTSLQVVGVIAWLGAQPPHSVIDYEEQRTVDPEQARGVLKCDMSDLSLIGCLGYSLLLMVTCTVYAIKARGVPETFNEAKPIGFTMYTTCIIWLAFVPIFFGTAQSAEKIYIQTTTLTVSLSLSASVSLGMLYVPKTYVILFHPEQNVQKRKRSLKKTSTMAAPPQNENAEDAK
How it was run: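 rmGluR6 expressed in CHO cells. Potency was measured from cAMP formation, reported as EC50. Means ± SEM of at least three independent experiments, each in triplicate.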

[8] = target: Metabotropic glutamate receptor 8 (Rattus norvegicus, UniProt P70579); assay: Displacement of [3H]LY341495 from rat recombinant mGluR8 expressed in BHK cells by SPA assay; assay type: cell-based; how it was run: as §1
Chain of Metabotropic glutamate receptor 8 (P70579 whole entry): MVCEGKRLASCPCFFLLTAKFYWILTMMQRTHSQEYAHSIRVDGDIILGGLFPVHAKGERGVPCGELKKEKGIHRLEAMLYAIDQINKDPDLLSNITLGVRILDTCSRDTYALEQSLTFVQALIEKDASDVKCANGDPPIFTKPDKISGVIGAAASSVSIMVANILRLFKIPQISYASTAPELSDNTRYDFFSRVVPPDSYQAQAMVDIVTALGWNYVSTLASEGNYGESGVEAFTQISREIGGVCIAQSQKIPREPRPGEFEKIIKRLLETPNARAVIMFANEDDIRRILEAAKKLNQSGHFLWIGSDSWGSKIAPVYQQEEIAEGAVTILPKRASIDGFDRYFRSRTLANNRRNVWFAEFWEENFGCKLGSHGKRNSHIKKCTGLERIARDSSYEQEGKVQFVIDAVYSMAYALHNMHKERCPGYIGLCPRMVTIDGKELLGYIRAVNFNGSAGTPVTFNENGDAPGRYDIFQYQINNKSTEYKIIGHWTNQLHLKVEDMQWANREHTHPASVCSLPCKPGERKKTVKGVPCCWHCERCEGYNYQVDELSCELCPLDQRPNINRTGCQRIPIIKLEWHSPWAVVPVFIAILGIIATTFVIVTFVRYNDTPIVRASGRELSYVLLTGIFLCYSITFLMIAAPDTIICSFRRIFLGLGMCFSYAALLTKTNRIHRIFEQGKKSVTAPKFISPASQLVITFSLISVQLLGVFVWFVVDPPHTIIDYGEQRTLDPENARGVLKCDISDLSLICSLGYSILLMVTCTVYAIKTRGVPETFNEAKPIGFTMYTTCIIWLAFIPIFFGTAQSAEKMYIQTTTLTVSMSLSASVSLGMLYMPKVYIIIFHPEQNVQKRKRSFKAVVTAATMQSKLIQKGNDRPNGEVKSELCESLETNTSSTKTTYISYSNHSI

Chain of Metabotropic glutamate receptor 2 (Q14416 whole entry): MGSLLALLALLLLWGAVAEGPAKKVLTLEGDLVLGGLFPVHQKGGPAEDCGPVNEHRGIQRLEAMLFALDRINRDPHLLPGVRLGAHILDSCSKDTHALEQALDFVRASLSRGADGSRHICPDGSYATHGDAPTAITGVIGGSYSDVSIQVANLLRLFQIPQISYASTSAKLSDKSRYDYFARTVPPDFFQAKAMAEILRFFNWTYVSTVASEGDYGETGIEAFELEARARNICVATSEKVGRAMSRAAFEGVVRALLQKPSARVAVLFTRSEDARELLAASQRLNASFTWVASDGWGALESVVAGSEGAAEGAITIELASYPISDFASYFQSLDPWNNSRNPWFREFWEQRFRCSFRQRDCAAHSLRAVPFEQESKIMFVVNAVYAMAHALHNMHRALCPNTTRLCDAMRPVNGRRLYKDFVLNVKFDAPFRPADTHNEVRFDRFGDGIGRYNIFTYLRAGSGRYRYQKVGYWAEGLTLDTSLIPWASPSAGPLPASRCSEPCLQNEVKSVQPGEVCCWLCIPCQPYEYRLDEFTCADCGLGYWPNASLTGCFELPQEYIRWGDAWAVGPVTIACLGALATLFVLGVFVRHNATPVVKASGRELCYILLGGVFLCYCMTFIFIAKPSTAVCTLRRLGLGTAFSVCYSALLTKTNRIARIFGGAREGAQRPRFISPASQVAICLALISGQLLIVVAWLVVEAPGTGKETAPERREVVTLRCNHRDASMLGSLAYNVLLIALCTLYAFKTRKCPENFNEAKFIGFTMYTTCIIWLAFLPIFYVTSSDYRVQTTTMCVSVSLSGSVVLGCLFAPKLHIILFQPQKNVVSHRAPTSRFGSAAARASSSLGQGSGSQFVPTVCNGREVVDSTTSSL
T1 sequence (P31423 whole entry): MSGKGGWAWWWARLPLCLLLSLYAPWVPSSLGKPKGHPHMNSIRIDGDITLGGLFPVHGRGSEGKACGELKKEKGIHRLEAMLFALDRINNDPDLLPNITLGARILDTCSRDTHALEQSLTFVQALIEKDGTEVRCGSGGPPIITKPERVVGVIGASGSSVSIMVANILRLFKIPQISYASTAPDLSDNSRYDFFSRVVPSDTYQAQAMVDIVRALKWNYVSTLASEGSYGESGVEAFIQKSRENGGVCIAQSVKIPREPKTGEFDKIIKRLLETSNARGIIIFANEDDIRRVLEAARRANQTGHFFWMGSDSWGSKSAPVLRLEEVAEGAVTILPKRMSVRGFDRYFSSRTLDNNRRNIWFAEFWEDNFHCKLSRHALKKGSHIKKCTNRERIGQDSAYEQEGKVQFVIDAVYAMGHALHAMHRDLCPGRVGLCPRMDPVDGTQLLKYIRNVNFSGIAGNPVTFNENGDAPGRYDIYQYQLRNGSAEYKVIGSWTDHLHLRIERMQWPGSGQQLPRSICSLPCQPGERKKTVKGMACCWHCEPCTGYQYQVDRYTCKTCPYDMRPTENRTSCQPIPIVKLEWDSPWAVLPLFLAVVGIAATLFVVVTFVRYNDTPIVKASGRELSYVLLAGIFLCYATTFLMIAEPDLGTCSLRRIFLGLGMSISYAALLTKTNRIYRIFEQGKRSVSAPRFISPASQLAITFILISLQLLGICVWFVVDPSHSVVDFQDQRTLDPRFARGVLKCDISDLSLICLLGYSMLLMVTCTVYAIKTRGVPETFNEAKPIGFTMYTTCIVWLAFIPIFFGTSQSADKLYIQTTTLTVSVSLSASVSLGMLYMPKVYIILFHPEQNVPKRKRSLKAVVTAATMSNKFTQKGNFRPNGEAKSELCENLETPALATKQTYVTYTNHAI

Compound	EC50 [1]	Ki [2]	EC50 [3]	EC50 [4]	EC50 [5]	EC50 [6]	EC50 [7]	Ki [8]
NC(C(=O)O)[C@@H]1[C@H](c2ccccc2)[C@H]1P(=O)(O)O (some centres not stated)	> 1000 µM	> 1000 µM	> 1000 µM	> 1000 µM	> 1000 µM	–	–	–
NC(C(=O)O)[C@@H]1[C@@H](c2ccccc2)[C@H]1P(=O)(O)O (some centres not stated)	> 1000 µM	> 1000 µM	–	> 1000 µM	> 1000 µM	> 1000 µM	> 1000 µM	–
NC(C(=O)O)[C@H]1[C@H](c2ccccc2)[C@@H]1P(=O)(O)O (some centres not stated)	> 1000 µM	24 µM	59 µM	> 1000 µM	> 1000 µM	> 1000 µM	51 µM	130 µM
NC(C(=O)O)[C@H]1[C@@H](c2ccccc2)[C@@H]1P(=O)(O)O (some centres not stated)	320 µM	630 µM	–	> 1000 µM	> 1000 µM	–	–	190 µM
NC(C(=O)O)[C@H]1C[C@@H]1P(=O)(O)O (some centres not stated)	> 1000 µM	7.4 µM	9.4 µM	> 1000 µM	> 1000 µM	700 µM	13 µM	63 µM

From ChEMBL document CHEMBL1147898, “Synthesis and preliminary pharmacological evaluation of the four stereoisomers of (2S)-2-(2'-phosphono-3'-phenylcyclopropyl)glycine, the first class of 3'-substituted trans C1'-2'-2-(2'-phosphonocyclopropyl)glycines” (Bioorg Med Chem, 2007)
